hERG rescue – hERG (human) protection from proarrhythmic block; CHO-hERG, FluxOR thallium flux, dofetilide IC70 present; Q12809; actives 0.51% (n = 310,000); activation (rescue from dofetilide block), less the hit threshold, % at 10 µM; AID 1511;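 active means activation above the mean of controls blocked by dofetilide plus 5 SD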;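 further: thallium influx through hERG after potassium depolarization seen as dye fluorescence rise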
Target sequence (Q12809 whole entry, looked up): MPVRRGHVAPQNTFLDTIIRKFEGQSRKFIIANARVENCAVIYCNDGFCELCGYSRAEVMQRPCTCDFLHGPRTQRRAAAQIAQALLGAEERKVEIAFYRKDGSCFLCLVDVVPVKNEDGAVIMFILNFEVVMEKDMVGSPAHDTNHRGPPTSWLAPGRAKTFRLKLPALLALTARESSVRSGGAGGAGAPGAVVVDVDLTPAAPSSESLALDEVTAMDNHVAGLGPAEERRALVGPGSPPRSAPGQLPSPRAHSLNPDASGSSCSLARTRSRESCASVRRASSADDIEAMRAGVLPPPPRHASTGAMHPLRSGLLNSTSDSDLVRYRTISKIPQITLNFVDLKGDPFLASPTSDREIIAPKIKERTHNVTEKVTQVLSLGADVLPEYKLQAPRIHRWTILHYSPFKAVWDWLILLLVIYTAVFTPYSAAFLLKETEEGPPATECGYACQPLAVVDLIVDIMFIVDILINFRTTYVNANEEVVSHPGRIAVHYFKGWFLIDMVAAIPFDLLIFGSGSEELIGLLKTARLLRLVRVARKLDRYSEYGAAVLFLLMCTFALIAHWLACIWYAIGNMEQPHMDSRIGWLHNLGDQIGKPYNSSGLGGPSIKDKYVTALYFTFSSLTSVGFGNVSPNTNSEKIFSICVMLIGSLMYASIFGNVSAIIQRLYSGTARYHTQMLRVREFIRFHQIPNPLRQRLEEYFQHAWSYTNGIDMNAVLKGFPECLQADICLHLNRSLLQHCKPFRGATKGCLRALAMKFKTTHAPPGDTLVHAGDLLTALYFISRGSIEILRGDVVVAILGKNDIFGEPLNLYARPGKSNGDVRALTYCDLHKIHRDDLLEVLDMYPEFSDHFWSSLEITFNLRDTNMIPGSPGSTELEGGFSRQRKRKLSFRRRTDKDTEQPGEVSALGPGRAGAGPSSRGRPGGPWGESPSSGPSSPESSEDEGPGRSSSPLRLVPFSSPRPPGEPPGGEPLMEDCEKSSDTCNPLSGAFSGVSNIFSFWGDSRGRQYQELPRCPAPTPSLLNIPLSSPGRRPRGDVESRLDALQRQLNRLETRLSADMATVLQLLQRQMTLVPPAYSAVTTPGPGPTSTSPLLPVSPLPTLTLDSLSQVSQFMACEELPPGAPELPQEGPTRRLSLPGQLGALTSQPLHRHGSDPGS
KCNQ1 act – potentiates or activates the human KCNQ1 potassium channel; CHO-K1 KCNQ1, thallium flux FluxOR fluorescence; hits give high values; B-score at 10 µM; actives 0.35% (n = 310,000); AID 2648;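 active means fluorescence ratio B-score, a plate-corrected score, at least three library SD, with initial intensity B-score within 5 SD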
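Test system: CHO-K1 cells stably expressing KCNQ1 / Medium: assay buffer / Also added: depolarizing K+/Tl+ stimulus, K2SO4 and Tl2SO4 each 12.5 mM in 5x stock / Incubation: 90 min dye loading and 20 min compound exposure, both at room temperature / Signal: thallium influx via FluxOR fluorescence, kinetic imaging / Evaluation: B score of baseline-normalized fluorescence ratio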
KCNK3 inh – human KCNK3 channel inhibition, primary screen; actives 0.84% (n = 340,000); CHO-KCNK3 thallium flux, FluxOR fluorescence; hits give low values; O14649; B-score at 10 µM;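 active means B-score under library mean minus 4 SD, starting fluorescence ratio at most library mean plus 5 SD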;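 further: more negative B-score means stronger inhibition of thallium flux through KCNK3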
KCNK9 block – blocks the human KCNK9 two-pore domain potassium channel; HEK293 KCNK9, FluxOR thallium flux fluorescence; hits give low values; AID 488922; actives 1.2% (n = 310,000); B-score at 10 µM;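 active means ratio B-score over 3 SD below the library mean, with starting fluorescence within 5 SD of its mean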;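 further: negative B-score means less thallium flux so channel inhibition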
Kir21 block – Kir2.1 (mouse) channel inhibition; P35561; HEK293-Kir2.1, FluxOR thallium flux fluorescence; hits give low values; B-score at 10 µM; actives 0.85% (n = 310,000); AID 1672;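 active means fluorescence ratio B-score at or below minus 3 SD of library scores, with starting-brightness B-score within 2 SD, cut at about -4.2 in these data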;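 further: channel flux triggered by added potassium and thallium sulfate stimulus; B-score of peak minus minimum fluorescence over baseline after thallium stimulus; more negative B-score means stronger Kir2.1 block with less thallium influx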
KCNQ1 inh – human KCNQ1 channel inhibition | CHO-K1 KCNQ1, FluxOR thallium flux fluorescence; hits give high values | B-score at 10 µM | actives 1.3% (n = 310,000) | P51787;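 active means compounds whose thallium flux B-score, printed positive for inhibition, exceeds three library SD while starting fluorescence stays within three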;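 further: channel opened by potassium depolarization with thallium stimulus after 20 min compound exposure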
KCNK9 inh conf – confirmation of human KCNK9 potassium channel inhibitors. shares compounds with KCNK9 block. inhibition, % at 10 µM. HEK293 KCNK9 cells, FluxOR thallium flux fluorescence. actives 43% (n = 4,900). AID 492992;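 active means thallium signal inhibited by more than 5 SD of the compound-free buffer control wells, on both duplicate plates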
Kir21 sel – tests whether KCNK9 modulators also affect mouse Kir2.1. inhibition, % at 10 µM. Kir2.1 cells, FluxOR thallium flux fluorescence. actives 4% (n = 4,900). shares compounds with KCNK9 block;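 active means thallium signal drop more than 5 SD beyond the mean of the no-compound control wells, seen in both duplicate plates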;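 further: signal is fluorescence rise after thallium addition divided by baseline fluorescence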
KCNK9 uninduced – second counter-screen for KCNK9 modulators: effect in non-induced cells | shares compounds with KCNK9 block | non-induced KCNK9-HEK293, FluxOR thallium flux | inhibition, % at 10 µM | actives 40% (n = 4,900) | AID 492997;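 active means thallium signal drop beyond 5 SD of the untreated control mean, on both duplicate plates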
A number is an active result; 0 = inactive; - = not tested or not shown. An excerpt weighted towards active compounds, which were near 3.7% of everything screened.

SMILES | hERG rescue | KCNQ1 act | KCNK3 inh | KCNK9 block | Kir21 block | KCNQ1 inh | KCNK9 inh conf | Kir21 sel | KCNK9 uninduced
CC(C)(C)N(Cc1ccccc1)C(=O)c1ccc(Cl)cc1[N+](=O)[O-] | 0 | 0 | 0 | 0 | 0 | 0 | 0 | 0 | 0
CCC(=O)Nc1ccc(NC(=O)c2cccc3c(Br)cccc23)cc1 | 0 | 0 | 0 | 0 | 0 | 0 | - | - | -
Cc1ccc(S(=O)(=O)Nc2ccccc2F)cc1C(=O)OC(C)C(=O)N1CCOCC1 (centres undefined) | 0 | 0 | 0 | 0 | 0 | 0 | - | - | -
Cc1cccc(NC(=O)CSCC(=O)N(C)Cc2c(F)cccc2Cl)c1 | 0 | 0 | 0 | 0 | 0 | 0 | 0 | 0 | 0
CCCCCCCCNC(=O)/C(C#N)=C/c1ccc(SC)cc1 | 0 | 0 | 0 | 0 | 0 | 0 | 0 | 0 | 0
Oc1cccc(C(Nc2nccs2)c2ccc3cccnc3c2O)c1 (centres undefined) | 0 | 0 | 0 | 0 | 0 | 0 | 0 | 0 | 0
COc1ccccc1N1CCN(C(C)C(=O)N2CC(C)OC(C)C2)CC1 (centres undefined) | 0 | 0 | 0 | 0 | 0 | 0 | - | - | -
CCCCn1c(SCC(N)=O)nc2c(sc3ccccc32)c1=O | 0 | 0 | 0 | 0 | 0 | 0 | - | - | -
O=C(CN1C(=O)c2ccccc2S1(=O)=O)Nc1ccccc1 | 0 | 0 | 0 | 0 | 0 | 0 | - | - | -
O=C(CSCC(=O)N1CCCCC1)Nc1nc(-c2ccc(Cl)s2)cs1 | 0 | 0 | 0 | 0 | 0 | 0 | 0 | 0 | 0
O=[N+]([O-])c1ccc(N/N=C/c2ccc(OCc3cccc4ccccc34)cc2)nc1 | 0 | 0 | 0 | -9.3 | 0 | 0 | 42% | 0 | 0
FC(F)(F)c1cccc(CN2CCC(c3cc(-c4cccs4)n[nH]3)CC2)c1 | 0 | 0 | 0 | 0 | 0 | 0 | - | - | -
O=[N+]([O-])c1cccc(S(=O)(=O)Nc2ccc3cn[nH]c3c2)c1 | - | - | 0 | - | - | - | - | - | -
CCn1c(C(=O)O)c(CC(=O)Nc2ccc(Br)cc2C)c2ccccc21 | 0 | 0 | 0 | 0 | 0 | 0 | - | - | -
CN(C)C(CNC(=O)c1ccc(C(=O)c2ccccc2)cc1)c1ccccc1 (centres undefined) | 0 | 0 | 0 | 0 | 0 | 0 | - | - | -
Cc1cc(CN(C)C)c(O)c(C2(C)CCCCC2)c1 | 0 | 0 | 0 | 0 | 0 | 0 | - | - | -
O=C(NCc1ccc(Cl)cc1)C1CCCCN1S(=O)(=O)c1ccccc1 (centres undefined) | 0 | 0 | 0 | 0 | 0 | 0 | - | - | -
Cc1ccc(-c2cc(C(=O)N/N=C/c3ccc(Cl)cc3)n[nH]2)o1 | 0 | 0 | 0 | 0 | 0 | 0 | - | - | -
Cc1ccc(C)c(N2CCN(CC3CC=CCC3)CC2)c1 (centres undefined) | 0 | 0 | 0 | 0 | 0 | 0 | 0 | 0 | 0
COc1ccccc1CNC(=O)c1cc(S(=O)(=O)N2CCCCC2)c[nH]1 | 0 | 0 | 0 | 0 | 0 | 0 | - | - | -
O=C(NC(=S)Nc1ccc(Cl)cn1)C12CC3CC(CC(C3)C1)C2 | 0 | 0 | 0 | 0 | 0 | 0 | - | - | -
COc1cc(OC)cc(C(=O)Nc2cccc(C(C)=O)c2)c1 | 0 | 0 | 0 | 0 | 0 | 0 | - | - | -
CCN1CCCc2cc(CN(CCN3CCOCC3)C(=O)Nc3ccc(C)c(C)c3)ccc21 | 0 | 0 | 0 | 0 | 0 | 0 | 0 | 0 | 0
COC(=O)C1=C(C)OC(N)=C(C#N)C1c1c(C)nn(-c2ccccc2)c1Cl (centres undefined) | 0 | 0 | 0 | -12.7 | 0 | 0 | 37.0% | 0 | 0
CN(C)CCNC(=O)c1ccc2c(c1)N(Cc1ccc(F)cc1)CCS2 | 0 | 0 | 0 | 0 | 0 | 0 | - | - | -
SMILES | hERG rescue | KCNQ1 act | KCNK3 inh | KCNK9 block | Kir21 block | KCNQ1 inh | KCNK9 inh conf | Kir21 sel | KCNK9 uninduced
Nc1c(C(=O)c2ccccc2)sc(Nc2ccccc2)c1S(=O)(=O)c1ccccc1 | 0 | 0 | 0 | 0 | 0 | 0 | 0 | 0 | 0
Cc1[nH][nH]c(=O)c1C(c1ccc(-c2ccc(C(=O)O)cc2)o1)c1c(C)[nH][nH]c1=O | - | - | 0 | - | - | - | - | - | -
Cc1onc(-c2ccccc2Cl)c1C(=O)Nc1ccc(Br)cc1 | 0 | 0 | 0 | 0 | 0 | 0 | - | - | -
Cc1ccc(S(=O)(=O)N2CCOCC2)cc1NC(=O)c1ccc(F)cc1F | - | - | 0 | - | - | - | - | - | -
Cc1ccc(C)c(OCC(O)CN2CCN(CCN3C(=O)c4cccc5cccc(c45)C3=O)CC2)c1 (centres undefined) | 0 | 0 | 0 | 0 | 0 | 0 | 0 | 0 | 0
COc1ccc(S(=O)(=O)N2CCCCCC2)cc1C(=O)N(C)Cc1ccc(C)cc1 | 0 | 0 | 0 | 0 | 0 | 0 | 0 | 0 | 0
Cc1c(C(=O)N2CCOCC2)c(S(=O)(=O)Nc2cccc(C#N)c2)c(C)n1C | 0 | 0 | 0 | 0 | 0 | 0 | - | - | -
CC(C(=O)NCc1ccc(F)cc1)c1ccc([N+](=O)[O-])cc1 (centres undefined) | 0 | 0 | 0 | 0 | 0 | 0 | - | - | -
Cc1ccc(C(C)C)c(OC(=O)/C=C/c2ccccc2)c1 | 0 | 0 | 0 | 0 | 0 | 0 | 0 | 0 | 0
CCCCc1ccc(-n2nnnc2SCC(=O)Nc2cc(OC)c([N+](=O)[O-])cc2C)cc1 | 0 | 0 | 0 | 0 | 0 | 0 | 0 | 0 | 0
Cc1sc2ncn(-c3ccccc3)c(=O)c2c1C | 0 | 0 | 0 | 0 | 0 | 0 | - | - | -
CC1CC(C)CN(C(=O)CSc2nc(Cc3cccs3)nc3ccccc23)C1 (centres undefined) | 0 | 0 | 0 | 0 | 0 | 0 | 0 | 0 | 24.5%
O=C(NCCn1c(C(F)(F)F)nc2ccccc21)[C@H]1CCCN1c1nc(CN2CCCCC2)cs1 | 0 | 0 | 0 | 0 | 0 | 0 | - | - | -
COc1ccccc1N(CCC#N)C(=O)CSc1nnc2ccccn12 | - | - | 0 | - | - | - | - | - | -
COc1ccc(C2CC2/C(C)=N/OC(=O)c2ccc(F)cc2)cc1 (centres undefined) | 0 | 0 | 0 | 0 | 0 | 0 | 0 | 0 | 0
O=c1ccc(-c2ccccc2)nn1Cc1ccccc1 | 0 | 0 | 0 | 0 | 0 | 0 | - | - | -
O=C1C(Cl)=C(N2CCN(Cc3ccccc3)CC2)C(=O)N1Cc1ccccc1 | 0 | 0 | 0 | 0 | 0 | 0 | 0 | 0 | 0

Bioassay records from PubChem BioAssay.
